Experimental findings from ChEMBL document CHEMBL3414532 (J Med Chem, 2015) are described below.

One series relates to Human immunodeficiency virus. Put plainly: Antiviral activity against HIV infected in human HeLa P4/R5 cells pre-incubated for 16 hrs before virus infection and measured 48 hrs post virus infection by fluorescence-based beta-galactosidase detection assay. Format: functional, organism-based. The conditions noted are these: Human immunodeficiency virus 1, P4/R5. The method, boiled down:
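P4R5 indicator cells (expressing CD4, CXCR4, CCR5 and an HIV LTR-driven β-galactosidase reporter) seeded at 5 × 10^3 per well in DMEM/10% FBS with puromycin (0.5 μg/mL). Drug added 16 h before HIV exposure, then 48 h further incubation. Single replication cycle; infection read by fluorescence-based β-galactosidase detection. Highest concentration tested 50 μM; values are averages of two determinations.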
Regarding `O=C1Cc2cc(Cc3ccc(-c4ccccc4)cc3)ccc2C(=O)N1O`, it took 3000 nM to reach a half-maximal effect (EC50).
In the case of `O=C1Cc2cc(Cc3ccc(-c4ccc(F)cc4)cc3)ccc2C(=O)N1O`, the EC50 was determined as 10000 nM.

A further series concerns the target T1, Human immunodeficiency virus type 1 reverse transcriptase (Human immunodeficiency virus 1, UniProt Q72547). Put plainly: Inhibition of HIV1 recombinant reverse transcriptase associated catalytically active RNase H domain assessed as reduction in RNA 5' end directed cleavage using HTS-3 RNA/DNA duplex substrate by fluorescence assay.
Details: not given
For the molecule `O=C1Cc2cc(Cc3ccccc3)ccc2C(=O)N1O`, the IC50 turned out to be 1100 nM.
The same measure, in the same setting: as for `O=C1Cc2cc(Cc3ccc(C4CC4)cc3)ccc2C(=O)N1O`, the figure is 900 nM; as for `O=C1Cc2cc(Cc3ccc(-c4ccccc4)cc3)ccc2C(=O)N1O`, 900 nM.
As to `O=C1Cc2cc(Cc3ccc(-c4ccc(F)cc4)cc3)ccc2C(=O)N1O`, the IC50 came to 5000 nM.

In a further series the target is T1, Human immunodeficiency virus type 1 reverse transcriptase. Description: Inhibition of HIV1 recombinant reverse transcriptase associated catalytically active RNase H domain assessed as reduction in DNA 3' end directed cleavage using HTS-2 RNA/DNA duplex substrate by fluorescence assay.
Details: not given
For `O=C1Cc2cc(Cc3ccccc3)ccc2C(=O)N1O`, the IC50 is 1400 nM.
`O=C1Cc2cc(Cc3ccc(C4CC4)cc3)ccc2C(=O)N1O`: the IC50 came out at 800 nM.
Take `O=C1Cc2cc(Cc3ccc(-c4ccccc4)cc3)ccc2C(=O)N1O`: the IC50 came out at 600 nM.
For the molecule `O=C1Cc2cc(Cc3ccc(-c4ccc(F)cc4)cc3)ccc2C(=O)N1O`, the IC50 worked out at 4900 nM.

The target of another series is Human immunodeficiency virus type 1 integrase (Human immunodeficiency virus 1, UniProt Q7ZJM1). Put plainly: Inhibition of HIV integrase pre-incubated for 10 mins before DNA substrate addition.
Sequence of Human immunodeficiency virus type 1 integrase (Q7ZJM1 whole entry): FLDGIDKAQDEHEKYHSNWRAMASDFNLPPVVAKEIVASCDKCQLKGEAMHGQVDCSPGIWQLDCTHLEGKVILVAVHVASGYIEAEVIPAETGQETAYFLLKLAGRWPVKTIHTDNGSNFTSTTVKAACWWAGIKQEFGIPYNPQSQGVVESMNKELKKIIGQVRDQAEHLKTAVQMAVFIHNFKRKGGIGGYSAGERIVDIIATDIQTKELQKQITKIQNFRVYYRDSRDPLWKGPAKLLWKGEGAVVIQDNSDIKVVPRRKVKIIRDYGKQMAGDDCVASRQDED
Details: not given
The method, boiled down: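 Strand transfer assay: 1 μM HIV integrase in 10 mM HEPES pH 7.5, 10% glycerol, 10 mM MnCl2, 1 mM DTT, with compound at 0.13–100 μM final in duplicate, preincubated 10 min at 25 °C. Started with biotin/Cy5-labelled oligo duplex, run 30 min at 37 °C, stopped with EDTA. Mean ± SD from at least three experiments.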
For `O=C1Cc2cc(Cc3ccccc3)ccc2C(=O)N1O`, the IC50 was 3800 nM.
Take `O=C1Cc2cc(Cc3ccc(Cl)cc3)ccc2C(=O)N1O`: inhibition was half-maximal at 4400 nM (IC50).
As to `O=C1Cc2cc(Cc3ccc(C4CC4)cc3)ccc2C(=O)N1O`, the IC50 came out at 3800 nM.
Regarding `O=C1Cc2cc(Cc3ccc(-c4ccccc4)cc3)ccc2C(=O)N1O`, the IC50 was greater than 100000 nM.
Same read-out and setting: as for `O=C1Cc2cc(Cc3ccc(-c4ccc(F)cc4)cc3)ccc2C(=O)N1O`, the figure is greater than 100000 nM.

System in another series: not listed separately
Put plainly: Selectivity index, ratio of IC50 for HIV integrase to IC50 for HIV1 recombinant reverse transcriptase associated catalytically active RNase H-mediated domain internal cleavage activity.
Details: not given
On to `O=C1Cc2cc(Cc3ccccc3)ccc2C(=O)N1O`, for which the Ratio IC50 was 2.9.

Another series addresses T1, Human immunodeficiency virus type 1 reverse transcriptase. Put plainly: Inhibition of HIV1 recombinant reverse transcriptase polymerase activity using [3H]TTP and poly(rA)-oligo(dT)16 substrate incubated for 20 mins by liquid scintillation spectrometry.
Details: not given
A digest of the protocol: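 HIV RT (WT or NNRTI-resistant mutant, 10 nM) added to start reaction with 10 μM [3H]-TTP and 40 nM poly(rA)-oligo(dT)16 in 50 mM Tris-HCl pH 7.4, 60 mM KCl, 5 mM MgCl2; 20 min at 37 °C. Quenched with ice-cold 10% TCA/20 mM sodium pyrophosphate, glass-fiber filtered, washed with TCA and ethanol; incorporation counted by scintillation.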
Take `O=C1Cc2cc(Cc3ccccc3)ccc2C(=O)N1O`: the half-maximal inhibitory concentration (IC50) was 1700 nM.

For another series the target is unchanged. Put plainly: Inhibition of HIV1 recombinant reverse transcriptase associated catalytically active RNase H domain assessed as reduction in internal cleavage using HTS-1 RNA/DNA duplex substrate by fluorescence assay.
Details: not given
Turning to `O=C1Cc2cc(Cc3ccccc3)ccc2C(=O)N1O`, the IC50 was determined as 1300 nM.
The same measure, in the same setting: as for `O=C1Cc2cc(Cc3ccc(C4CC4)cc3)ccc2C(=O)N1O`, the figure is 600 nM; as for `O=C1Cc2cc(Cc3ccc(-c4ccccc4)cc3)ccc2C(=O)N1O`, 800 nM; as for `O=C1Cc2cc(Cc3ccc(-c4ccc(F)cc4)cc3)ccc2C(=O)N1O`, 5400 nM.

The next series has as its target Gag-Pol polyprotein (Moloney murine leukemia virus isolate Shinnick, UniProt P03355). Put plainly: Inhibition of Moloney murine leukemia virus reverse transcriptase polymerase activity using Td100/Pd18 DNA-DNA substrate incubated for 30 mins by fluorescence assay.
Details: not given
The molecule `O=C1Cc2cc(Cc3ccccc3)ccc2C(=O)N1O` yielded an IC50 of 3200 nM.

System in another series: not listed separately
Description: Toxicity against human HeLa P4/R5 cells. The class given is cell-based. The conditions noted are these: p4/r5.
Regarding `O=C1Cc2cc(Cc3ccc(-c4ccccc4)cc3)ccc2C(=O)N1O`, the CC50 stood at 50000 nM.

The next series has as its target T1, Human immunodeficiency virus type 1 reverse transcriptase. Put plainly: Inhibition of reconstituted HIV1 RNase H using RNA/DNA duplex substrate by fluorescence assay.
Details: not given
Turning to `O=C1Cc2cc(Cc3ccccc3)ccc2C(=O)N1O`, the IC50 is 1100 nM.
Take `O=C1Cc2cc(Cc3ccc(-c4ccncc4)cc3)ccc2C(=O)N1O`: half-maximal inhibition (IC50) required 800 nM.
Take `NC(=O)c1ccc(-c2ccc(Cc3ccc4c(c3)CC(=O)N(O)C4=O)cc2)cc1`: half-maximal inhibition (IC50) was put at 1500 nM.
`O=C1Cc2cc(Cc3ccc(C4CC4)cc3)ccc2C(=O)N1O`: inhibition was half-maximal at 900 nM (IC50).
Still for that read-out and setting: as for `O=C1Cc2cc(Cc3ccc(-c4ccccc4)cc3)ccc2C(=O)N1O`, the figure is 500 nM.
Consider `O=C1Cc2cc(Cc3ccc(-c4ccc(F)cc4)cc3)ccc2C(=O)N1O`, for which inhibition was half-maximal at 2800 nM (IC50).

System in another series: not listed separately
Description: Inhibition of Moloney murine leukemia virus reverse transcriptase associated RNase H pre-incubated for 10 mins before HTS-1 RNA/DNA duplex substrate addition by fluorescence assay.
Details: not given
A digest of the protocol:
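Preincubated 10 min at room temperature, then started with 100 nM HTS-1 duplex. IC50 at curve midpoint; duplicates, at least two experiments.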
`O=C1Cc2cc(Cc3ccccc3)ccc2C(=O)N1O` displayed an IC50 greater than 30000 nM.
`O=C1Cc2cc(Cc3ccc(-c4ccncc4)cc3)ccc2C(=O)N1O` showed an IC50 greater than 30000 nM.
Same read-out and setting: as for `O=C1Cc2cc(Cc3ccc(Cl)cc3)ccc2C(=O)N1O`, the figure is greater than 30000 nM; as for `CS(=O)(=O)c1ccc(-c2ccc(Cc3ccc4c(c3)CC(=O)N(O)C4=O)cc2)cc1`, greater than 30000 nM.
The molecule `O=C1Cc2cc(Cc3ccc(C4CC4)cc3)ccc2C(=O)N1O` came in with an IC50 greater than 30000 nM.
On to `O=C1Cc2cc(Cc3ccc(-c4ccccc4)cc3)ccc2C(=O)N1O`, for which the IC50 is greater than 30000 nM.
On the same count and under the same terms, as for `O=C1Cc2cc(Cc3ccc(-c4ccc(F)cc4)cc3)ccc2C(=O)N1O`, the figure is greater than 30000 nM.

System in the next series: not listed separately
Put plainly: Inhibition of Escherichia coli RNase H pre-incubated for 10 mins before HTS-1 RNA/DNA duplex substrate addition by fluorescence assay.
Details: not given
A digest of the protocol:
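E. coli RNase H at 4 nM with 6 mM MgCl2 and inhibitor at 1, 7 or 30 μM (2% DMSO final) in 50 mM Tris pH 7.8, 50 mM NaCl. Preincubated 10 min at room temperature, then started with 100 nM HTS-1 (fluorescein/Dabcyl RNA/DNA duplex). IC50 taken at curve midpoint; duplicates, at least two independent experiments.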
As to `O=C1Cc2cc(Cc3ccccc3)ccc2C(=O)N1O`, the IC50 amounted to 6500 nM.
Still for that read-out and setting: as for `O=C1Cc2cc(Cc3ccc(-c4ccncc4)cc3)ccc2C(=O)N1O`, the figure is 4000 nM.
Molecule `CS(=O)(=O)c1ccc(-c2ccc(Cc3ccc4c(c3)CC(=O)N(O)C4=O)cc2)cc1` registered an IC50 of 7200 nM.
With `O=C1Cc2cc(Cc3ccc(-c4ccccc4)cc3)ccc2C(=O)N1O`, the IC50 is 3400 nM.
On to `O=C1Cc2cc(Cc3ccc(-c4ccc(F)cc4)cc3)ccc2C(=O)N1O`, for which inhibition was half-maximal at 2900 nM (IC50).
